Here are results for 1 compound from ChEMBL document CHEMBL1127783, “Sugar-linked dithiocarbamates as modulators of metabolic and genotoxic properties of N-nitroso compounds” (J Med Chem, 1994).

Assay [1] is filed under the species Rattus norvegicus. The assay can be described thus: Tested in vitro for N-nitrosodimethylamine (NDMA) demethylase activity at 1 mM for 2 mM concentration of formaldehyde. The format is functional. The gist of the method: (§1)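 Liver microsomal fraction from untreated male Sprague–Dawley rats with NADPH-generating system. NDMA substrate 0.1–1 mM; test compound 2–20 mM or DDTC 2 mM added. Formaldehyde and acetaldehyde formed measured as (2,4-dinitrophenyl)hydrazones. Mean ± SD of three separate experiments.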

Assay [2] has as its system Rattus norvegicus. The experiment in a line: Tested for exhalation of 14CO2 of compound (1.5mmol/kg, ip) was administered 1 h before and 5 h after the treatment of [14C]NDEA (28 mg/kg, 5 microCi/kg, ip) in experiment number 2. It counts as functional. Summed up:
(§2)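 Male Sprague–Dawley rats (two per group) were fasted overnight. They received inhibitor or saline ip at 1.5 mmol/kg 1 h before and again after ip [¹⁴C]NDEA (28 mg/kg, 5 μCi/kg). Animals were then kept 24 h in an all-glass metabolism cage with air flow of 32 L/h. Exhaled air was dried over H₂SO₄, ¹⁴CO₂ was trapped in 1 N NaOH and counted, and the result is expressed as % of the given dose.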

For assay [3], the species on record is Rattus norvegicus. The experiment in a line: Tested in vitro for N-nitrosodimethylamine (NDMA) demethylase activity at 0.1 mM for 0 mM concentration of formaldehyde. It counts as functional. The gist of the method: as §1
The species entered for assay [4] is Rattus norvegicus. The assay can be described thus: Tested in vitro for N-nitrosodimethylamine (NDMA) demethylase activity at 0.1 mM for 2 mM concentration of acetaldehyde. The format is functional. Summed up: as §1
The species entered for assay [5] is Rattus norvegicus. The experiment in a line: Tested in vitro for N-nitrosodimethylamine (NDMA) demethylase activity at 0.5 mM for 2 mM concentration of acetaldehyde. The format is functional. The gist of the method:
as §1

For assay [6], the species on record is Rattus norvegicus. The experiment in a line: Tested in vitro for N-nitrosodimethylamine (NDMA) demethylase activity at 0.1 mM for 2 mM concentration of formaldehyde. It counts as functional. Summed up:
as §1

Assay [7] concerns Rattus norvegicus. The experiment in a line: Tested for urinary excretion of radioactivity of compound (1.5mmol/kg, ip) was administered 1 hr before and 5 hr after the treatment of [14C]-NDEA (28 mg/kg, 5 microCi/kg, ip) in experiment number 1. It counts as functional, organism-based. Summed up: (§3)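 Male Sprague–Dawley rats, fasted overnight, two per group. Inhibitor 1.5 mmol/kg ip or saline, then [14C]NDEA 28 mg/kg (5 μCi/kg) ip 1 h later, then a second inhibitor dose. Rats kept 24 h in all-glass metabolism cages, urine collected into ice-cold flask with NaOH. Total urinary radioactivity and unchanged [14C]NDEA measured after extraction with internal standard; given as % of dose.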

The subject of assay [8] is Rattus norvegicus. The experiment in a line: Tested for exhalation of 14CO2 of compound (1.5mmol/kg, ip) was administered 1 h before and 5 h after the treatment of [14C]NDEA (28 mg/kg, 5 microCi/kg, ip) in experiment number 1. It counts as functional. Summed up:
as §2

The species entered for assay [9] is Rattus norvegicus. The experiment in a line: Tested in vitro for N-nitrosodimethylamine (NDMA) demethylase activity at 1 mM for 2 mM concentration of acetaldehyde. The format is functional. Summed up: as §1
Assay [10] relates to Rattus norvegicus. The assay can be described thus: Tested for urinary excretion of radioactivity of compound (1.5 mmol/kg, ip) was administered 1 h before and 5 h after the treatment of [14C]-NDEA (28 mg/kg, 5 microCi/kg, ip) in experiment number 2. It counts as functional, organism-based. Summed up:
as §3

The species entered for assay [11] is Rattus norvegicus. The experiment in a line: Tested in vitro for N-nitrosodimethylamine (NDMA) demethylase activity at 0.1 mM for 0 mM concentration of acetaldehyde. It counts as functional. Summed up: as §1
The species named for assay [12] is Rattus norvegicus. The experiment in a line: Tested in vitro for N-nitrosodimethylamine (NDMA) demethylase activity at 0.5 mM for 2 mM concentration of formaldehyde. It counts as functional. Summed up:
as §1

Assay [13] has as its system Rattus norvegicus. The assay can be described thus: Tested for unchanged NDEA 24 h administration of [14C]-NDEA in urine in experiment number 1. The format is functional. The gist of the method:
as §3

Consider `CCN(CC)C(=S)[S-].[Na+]` [DITIOCARB SODIUM], for which the Formaldehyde in the assay filed under Rattus norvegicus [1] was 0 nM (mg of protein)-1; in the assay listed under Rattus norvegicus [3], 4.8 nM (mg of protein)-1; in the assay filed under Rattus norvegicus [6], 0.6 nM (mg of protein)-1; in the assay filed under Rattus norvegicus [12], 0.3 nM (mg of protein)-1. For the same compound, the entries for the “Exhal+B1718ation of 14CO2” value with Rattus norvegicus [2] and with Rattus norvegicus [8] were 20.5% and 17.2%, respectively. The Acetaldehyde is recorded as 2.2 nM (mg of protein)-1 in the assay filed under Rattus norvegicus [4], 0.6 nM (mg of protein)-1 in the assay listed under Rattus norvegicus [5], 0.06 nM (mg of protein)-1 in the assay listed under Rattus norvegicus [9] and 0 nM (mg of protein)-1 in the assay listed under Rattus norvegicus [11]. Further, the Radioactivity in urine was found to be 20.7% with Rattus norvegicus [7] and 17.8% in the assay with Rattus norvegicus [10]. Also, in the assay with Rattus norvegicus [13], the “Unchanged NDEA” value was determined as 15.7%.
